Results on eleven compounds are retold here after ChEMBL document CHEMBL1133662, “Novel 3-aminomethyl- and 4-aminopiperidine analogues of 1-[2-(diphenylmethoxy)ethyl]-4-(3-phenylpropyl)piperazines: synthesis and evaluation as dopamine transporter ligands” (J Med Chem, 2000).

The target of experiment [1] is T1, Sodium-dependent serotonin transporter (Homo sapiens, UniProt P31645). Kind of experiment: Binding affinity for serotonin transporter using [125I]RTI-55. The gist of the method:
(§1)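 Membranes from HEK 293 cells expressing human DAT or SERT, lysed in 2 mM HEPES/1 mM EDTA, pelleted at 30000g and resuspended in 0.32 M sucrose (about 15 µg protein per assay). Incubated 90 min at room temperature in the dark, then filtered. Duplicate competition curves; IC50 converted to Ki by Cheng-Prusoff.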

Experiment [2] has as its target T2, Sodium-dependent noradrenaline transporter (Homo sapiens, UniProt P23975). Kind of experiment: Inhibition of [3H]NE reuptake by human norepinephrine transporter expressed in HEK293 cells. In kind it is cell-based.
Experiment [3] deals with T1, Sodium-dependent serotonin transporter. The experiment is described as follows: Inhibition of [3H]5-HT reuptake in HEK293 cells expressing human serotonin transporter. In kind it is cell-based. The gist of the method: (§2)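 Confluent HEK 293 cells expressing human SERT or DAT were scraped into PBS and used as a suspension in Krebs HEPES at 25 °C. Drug (six concentrations, triplicate) was preincubated with cells 10 min. [3H]5-HT or [3H]DA (0.020 µM final) was added for 10 min, then uptake was stopped by filtration onto polyethyleneimine-soaked GF/C filters. IC50 from three independent experiments.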

For experiment [4], the target named is Monoamine transporters; serotonin & dopamine (Homo sapiens) (UniProt P31645+Q01959). Kind of experiment: Selectivity ratio of SERT/DAT. In kind it is protein assay.
Experiment [5] has as its target T2, Sodium-dependent noradrenaline transporter. Kind of experiment: Binding affinity at the norepinephrine transporter was measured using [125I]RTI-55 as a radioligand.
Experiment [6] has as its target Monoamine transporters; Norepinephrine & dopamine (Homo sapiens) (UniProt Q01959+P23975). Kind of experiment: Selectivity ratio of NET/DAT. In kind it is protein assay.
Experiment [7] concerns the target T3, Sodium-dependent dopamine transporter (Homo sapiens, UniProt Q01959). The experiment is described as follows: Inhibition of [3H]dopamine reuptake in HEK293 cells expressing human dopamine transporter. In kind it is cell-based. Put shortly:
as §2

Experiment [8] is described as follows: Discrimination ratio of [3H]-DA reuptake/DAT binding. In kind it is functional.
Experiment [9] in a line: Discrimination ratio of [3H]5-HT reuptake/SERT binding. In kind it is functional.
In experiment [10] the target is T3, Sodium-dependent dopamine transporter. Kind of experiment: Inhibition of [125I]RTI-55 binding to dopamine transporter. The gist of the method:
as §1

Each structure is given as a SMILES string.

Sequence of Monoamine transporters; Norepinephrine & dopamine (Homo sapiens) (P23975 whole entry, looked up): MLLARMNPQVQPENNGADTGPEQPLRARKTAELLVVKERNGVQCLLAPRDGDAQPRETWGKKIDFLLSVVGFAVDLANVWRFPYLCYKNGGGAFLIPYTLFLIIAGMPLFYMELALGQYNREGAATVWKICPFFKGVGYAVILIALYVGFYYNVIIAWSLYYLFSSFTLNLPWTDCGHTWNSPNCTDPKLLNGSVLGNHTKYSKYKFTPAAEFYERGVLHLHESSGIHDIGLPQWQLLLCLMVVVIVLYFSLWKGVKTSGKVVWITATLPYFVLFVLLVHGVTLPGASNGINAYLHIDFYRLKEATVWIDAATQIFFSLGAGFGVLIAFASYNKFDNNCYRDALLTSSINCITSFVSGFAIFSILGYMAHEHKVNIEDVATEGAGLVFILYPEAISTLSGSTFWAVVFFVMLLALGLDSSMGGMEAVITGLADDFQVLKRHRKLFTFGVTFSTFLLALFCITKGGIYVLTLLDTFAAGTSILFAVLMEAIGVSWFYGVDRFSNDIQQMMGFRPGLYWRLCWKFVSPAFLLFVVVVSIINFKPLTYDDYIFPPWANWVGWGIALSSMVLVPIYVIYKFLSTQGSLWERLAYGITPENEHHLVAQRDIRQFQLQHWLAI
Sequence of Monoamine transporters; Norepinephrine & dopamine (Homo sapiens) (Q01959 whole entry, looked up): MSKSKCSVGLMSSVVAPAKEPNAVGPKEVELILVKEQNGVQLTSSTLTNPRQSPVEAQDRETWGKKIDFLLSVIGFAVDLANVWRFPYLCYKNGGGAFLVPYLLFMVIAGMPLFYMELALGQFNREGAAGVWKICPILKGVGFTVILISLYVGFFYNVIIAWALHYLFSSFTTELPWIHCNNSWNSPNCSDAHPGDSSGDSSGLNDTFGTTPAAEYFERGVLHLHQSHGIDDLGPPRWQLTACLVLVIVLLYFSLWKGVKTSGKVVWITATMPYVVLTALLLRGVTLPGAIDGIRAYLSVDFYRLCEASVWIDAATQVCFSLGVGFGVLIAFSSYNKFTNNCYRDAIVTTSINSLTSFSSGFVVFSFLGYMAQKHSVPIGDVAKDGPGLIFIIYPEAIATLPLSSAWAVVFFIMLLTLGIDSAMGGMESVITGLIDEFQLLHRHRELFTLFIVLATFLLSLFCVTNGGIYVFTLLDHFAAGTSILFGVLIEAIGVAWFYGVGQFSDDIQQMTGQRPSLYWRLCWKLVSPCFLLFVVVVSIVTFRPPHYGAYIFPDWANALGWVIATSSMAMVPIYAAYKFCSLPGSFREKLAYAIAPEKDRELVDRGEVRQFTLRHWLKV
T2 sequence (P23975 whole entry): as the sequence (P23975 whole entry, looked up) above
T1 sequence (P31645 whole entry): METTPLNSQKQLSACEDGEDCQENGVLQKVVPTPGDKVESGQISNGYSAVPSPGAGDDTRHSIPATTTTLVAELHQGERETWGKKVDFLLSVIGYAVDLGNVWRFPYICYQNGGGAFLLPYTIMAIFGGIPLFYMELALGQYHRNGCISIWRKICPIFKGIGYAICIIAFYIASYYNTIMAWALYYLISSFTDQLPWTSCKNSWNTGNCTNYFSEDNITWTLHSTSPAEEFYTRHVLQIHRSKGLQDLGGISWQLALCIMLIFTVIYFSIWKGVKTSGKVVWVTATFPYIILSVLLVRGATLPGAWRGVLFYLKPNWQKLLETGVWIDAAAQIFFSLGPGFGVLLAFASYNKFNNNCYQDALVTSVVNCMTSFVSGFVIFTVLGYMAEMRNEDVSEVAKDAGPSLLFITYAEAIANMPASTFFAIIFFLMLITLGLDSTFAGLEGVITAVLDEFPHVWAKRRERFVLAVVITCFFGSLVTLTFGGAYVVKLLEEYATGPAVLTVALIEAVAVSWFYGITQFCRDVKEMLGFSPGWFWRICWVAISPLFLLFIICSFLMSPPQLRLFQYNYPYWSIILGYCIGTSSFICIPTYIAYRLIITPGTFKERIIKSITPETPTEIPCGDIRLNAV
Sequence of Monoamine transporters; serotonin & dopamine (Homo sapiens) (P31645 whole entry, looked up): as the sequence (P31645 whole entry) above
Sequence of Monoamine transporters; serotonin & dopamine (Homo sapiens) (Q01959 whole entry, looked up): as the sequence (Q01959 whole entry, looked up) above
T3 sequence (Q01959 whole entry): as the sequence (Q01959 whole entry, looked up) above

What is called Ki is a measure of affinity in units of concentration, obtained from inhibition or displacement. Higher therefore signals weaker binding. In general, IC50 refers to the concentration that inhibits the measured activity by half. Read a high IC50 as weaker potency. With `CN(CCOC(c1ccccc1)c1ccccc1)C1CCN(CCCc2ccccc2)CC1`, the Ki came out at 1400 nM in [1], 29 nM in experiment [5] and 30 nM in experiment [10]. The figures for the IC50 in [2], in [3] and in experiment [7] were 200 nM, 1910 nM and 330 nM, respectively. For the same compound, the Selectivity ratio in [4] is 47.3; in [6], 1. Moreover, the Discrimination ratio in [8] came out at 11.1; in experiment [9] it was 0.9.
For the compound `Fc1ccc(CCNC2CCN(CCOC(c3ccccc3)c3ccccc3)CC2)cc1`, the Ki was found to be 220 nM in [1], 79 nM in experiment [5] and 110 nM in [10]. The IC50 in experiment [2] is 170 nM; in [3], 470 nM; in experiment [7] it was 320 nM. For the same compound, the values for the Selectivity ratio in [4] and in experiment [6] were 2 and 0.7, respectively. Besides, the Discrimination ratio in experiment [8] is 2.9; in experiment [9], 2.1.
For `Fc1ccc(CCN2CCCC(CNCCOC(c3ccccc3)c3ccccc3)C2)cc1` (configuration not stated), the Ki amounted to 350 nM in [1], 150 nM in experiment [5] and 100 nM in experiment [10]. Besides, the results for the IC50 in experiment [2], in experiment [3] and in experiment [7] were 200 nM, 1130 nM and 500 nM, respectively. Also, the Selectivity ratio in experiment [4] was determined as 3.3; in [6], 1.5. In addition, the results for the Discrimination ratio in experiment [8] and in experiment [9] were 4.8 and 3.3, respectively.
Regarding `CN(CCc1ccc(F)cc1)CC1CCCN(CCOC(c2ccccc2)c2ccccc2)C1` (configuration not stated), the figures for the Ki in experiment [1], in experiment [5] and in experiment [10] were 530 nM, 110 nM and 90 nM, respectively. Also, the IC50 is 350 nM in [2], 2130 nM in experiment [3] and 1260 nM in [7]. The Selectivity ratio worked out at 5.9 in [4] and 1.3 in [6]. Besides, the Discrimination ratio in experiment [8] was determined as 14; in [9] it was 4.
`c1ccc(CCCN2CCCC(CNCCOC(c3ccccc3)c3ccccc3)C2)cc1` (configuration not stated): the results for the inhibition constant Ki in [1], in [5] and in experiment [10] were 210 nM, 23 nM and 18 nM, respectively. Moreover, the IC50 in [2] is 97 nM; in experiment [3], 820 nM; in [7], 150 nM. The Selectivity ratio came out at 11.9 in [4] and 1.3 in [6]. Moreover, the Discrimination ratio in experiment [8] stood at 8.1; in experiment [9], 3.8.
As for `c1ccc(CN2CCC(NCCOC(c3ccccc3)c3ccccc3)CC2)cc1`, the Ki in experiment [1] turned out to be 2160 nM; in experiment [5], 180 nM; in [10], 83 nM. The IC50 came out at 87 nM in experiment [2], 1860 nM in experiment [3] and 270 nM in experiment [7]. Besides, the figures for the Selectivity ratio in experiment [4] and in experiment [6] were 26 and 2.1, respectively. For the same compound, the Discrimination ratio in [8] is 3.2; in experiment [9], 0.9.
In experiment [2], `c1ccc(CCCN2CCN(CCOC(c3ccccc3)c3ccccc3)CC2)cc1` yielded an IC50 of 165 nM. This compound yielded a Ki in experiment [5] of 630 nM.
For `c1ccc(CCCNCC2CCCN(CCOC(c3ccccc3)c3ccccc3)C2)cc1` (configuration not stated), the results for the Ki in [1], in [5] and in experiment [10] were 320 nM, 41 nM and 70 nM, respectively. Moreover, the IC50 in experiment [2] was 48 nM; in [3], 770 nM; in [7] it was 105 nM. In addition, the figures for the Selectivity ratio in experiment [4] and in experiment [6] were 4.5 and 0.6, respectively. Also, the results for the Discrimination ratio in [8] and in [9] were 1.5 and 2.5, respectively.
For `Fc1ccc(CCNCC2CCCN(CCOC(c3ccccc3)c3ccccc3)C2)cc1` (configuration not stated), the Ki in experiment [1] came to 890 nM; in experiment [5], 190 nM; in experiment [10] it was 87 nM. Moreover, the IC50 in experiment [2] came out at 190 nM; in experiment [3], 1830 nM; in experiment [7] it was 364 nM. For the same compound, the Selectivity ratio in experiment [4] amounted to 10.2; in [6] it was 2.1. Moreover, the Discrimination ratio in experiment [8] was determined as 4.2; in experiment [9], 2.1.
With `c1ccc(CCCNC2CCN(CCOC(c3ccccc3)c3ccccc3)CC2)cc1`, the Ki in [1] was 55 nM; in [5], 120 nM; in [10] it was 160 nM. Also, the IC50 in experiment [2] was determined as 230 nM; in [3], 390 nM; in experiment [7], 390 nM. In addition, the Selectivity ratio is 0.4 in [4] and 0.8 in experiment [6]. In addition, the Discrimination ratio in experiment [8] amounted to 2.5; in experiment [9], 7.1.
With `CN(CCCc1ccccc1)C1CCN(CCOC(c2ccccc2)c2ccccc2)CC1`, the Ki in experiment [1] stood at 87 nM; in experiment [5] it was 42 nM; in experiment [10], 340 nM. The IC50 in experiment [2] stood at 180 nM; in [3] it was 310 nM; in [7], 210 nM. Besides, the results for the Selectivity ratio in experiment [4] and in experiment [6] were 0.3 and 0.1, respectively. Moreover, the Discrimination ratio amounted to 0.6 in [8] and 3.6 in experiment [9].
